Measurements as given in ChEMBL document CHEMBL1145867, “Muraymycins, novel peptidoglycan biosynthesis inhibitors: synthesis and SAR of their analogues” (2003).
≈ marks a conversion by molar mass, not a printed value. Each block holds one compound with its values, some of them ahead of it. Calls of active or inactive are those of the source. No cut-off for these calls is given here.

Experiments:
Pseudomonas aeruginosa [1] = experiment: In vitro antimicrobial activity against Pseudomonas aeruginosa GC 2214; format: functional
Method in brief: (§1)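 Broth microdilution per NCCLS guidance. Serial dilutions of each agent in microtiter plates are inoculated with each organism to 10⁵ CFU/mL and incubated 18–22 h at 35 C in ambient air. MIC is the lowest concentration giving complete growth inhibition, judged by the unaided eye.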

Staphylococcus sp. [2] = experiment: In vitro antimicrobial activity against Staphylococci; format: functional, staphyl ococcus species; method in brief: as §1
Enterococcus faecalis [3] = experiment: In vitro antimicrobial activity against Enterococcus faecalis GC 842; format: functional; method in brief: as §1
[4] = The inhibitory activity of compound against MraY or MurG at 100 ug/mL; Inhibit
Candida albicans = experiment: In vitro antimicrobial activity against Candida albicans GC 3066; format: functional; method in brief: as §1
[5] = The inhibitory activity of compound against MraY or MurG at 25 ug/mL; No Inhibition
Staphylococcus aureus [6] = experiment: In vitro antimicrobial activity against Staphylococcu aureus GC 2216; format: functional; method in brief: as §1
Staphylococcus aureus [7] = experiment: In vitro antimicrobial activity against Staphylococcu aureus GC 4536; format: functional; method in brief: as §1
Serratia marcescens = experiment: In vitro antimicrobial activity against Serratia marcescens GC 4077; format: functional; method in brief: as §1
Pseudomonas aeruginosa [8] = experiment: In vitro antimicrobial activity against Pseudomonas aeruginosa GC 4532; format: functional; method in brief: as §1
Bacteria = experiment: In vitro antimicrobial activity against gram-negative organisms (10); format: functional; method in brief: as §1
Escherichia coli [9] = experiment: In vitro antimicrobial activity against Escherichia coli GC 4559; format: functional; method in brief: as §1
[10] = The inhibitory activity of compound against MraY or MurG at 50 ug/mL; Inhibit
Enterococcus faecalis [11] = experiment: In vitro antimicrobial activity against Enterococcus faecalis GC 4555; format: functional; method in brief: as §1
Escherichia coli [12] = experiment: In vitro antimicrobial activity against Escherichia coli GC 4560; format: functional; method in brief: as §1
Morganella morganii = experiment: In vitro antimicrobial activity against Morganella morganii GC 4531; format: functional; method in brief: as §1
Klebsiella pneumoniae = experiment: In vitro antimicrobial activity against Klebsiella pneumoniae GC 4534; format: functional; method in brief: as §1
Escherichia coli [13] = experiment: In vitro antimicrobial activity against Escherichia coli GC 2214; format: functional; method in brief: as §1
Staphylococcus aureus [14] = experiment: In vitro antimicrobial activity against Staphylococcu aureus GC 1131; format: functional
Method in brief: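 Broth dilution per NCCLS recommendations. Serial dilutions in microtiter plates inoculated to 10⁵ CFU/mL, then incubated 18–22 h at 35 C in ambient air. MIC taken as the lowest concentration giving complete growth inhibition by unaided eye.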

Staphylococcus sp. [15] = experiment: In vitro antimicrobial activity against CNS GC 4538; format: functional; method in brief: as §1
Escherichia coli [16] = experiment: In vitro antimicrobial activity against Escherichia coli GC 3226; format: functional; method in brief: as §1
[17] = The inhibitory activity of compound against MraY or MurG at 6.25 ug/mL; No Inhibition
Enterobacter cloacae = experiment: In vitro antimicrobial activity against Enterobacter cloacae GC 3783; format: functional; method in brief: as §1
Enterococcus sp. = experiment: In vitro antimicrobial activity against Enterococci; format: functional; method in brief: as §1
Staphylococcus sp. [18] = experiment: In vitro antimicrobial activity against CNS GC 4547; format: functional; method in brief: as §1
Enterococcus faecalis [19] = experiment: In vitro antimicrobial activity against Enterococcus faecalis GC 2242; format: functional; method in brief: as §1
[20] = The inhibitory activity of compound against MraY or MurG at 12.5 ug/mL; No Inhibition
[21] = The inhibitory activity of compound against MraY or MurG at 50 ug/mL; No Inhibition
[22] = The inhibitory activity of compound against MraY or MurG at 100 ug/mL; No Inhibition

MIC (Pseudomonas aeruginosa [1]): > 128 µg/mL
MIC (Staphylococcus sp. [2]): 4 µg/mL (≈ 3.84 µM)
MIC (Enterococcus faecalis [3]): 8 µg/mL (≈ 7.68 µM)
Inhibitory activity [4]: Inhibit
MIC (Candida albicans): > 128 µg/mL
Inhibitory activity [5]: inactive
MIC (Staphylococcus aureus [6]): 8 µg/mL (≈ 7.68 µM)
MIC (Staphylococcus aureus [7]): 8 µg/mL (≈ 7.68 µM)
MIC (Serratia marcescens): 128 µg/mL (≈ 123 µM)
MIC (Pseudomonas aeruginosa [8]): > 128 µg/mL
MIC (Bacteria): 128 µg/mL (≈ 123 µM)
MIC (Escherichia coli [9]): > 128 µg/mL
Inhibitory activity [10]: Inhibit
MIC (Enterococcus faecalis [11]): 8 µg/mL (≈ 7.68 µM)
MIC (Escherichia coli [12]): 8 µg/mL (≈ 7.68 µM)
MIC (Morganella morganii): 128 µg/mL (≈ 123 µM)
MIC (Klebsiella pneumoniae): > 128 µg/mL
MIC (Escherichia coli [13]): 128 µg/mL (≈ 123 µM)
MIC (Staphylococcus aureus [14]): 4 µg/mL (≈ 3.84 µM)
MIC (Staphylococcus sp. [15]): 8 µg/mL (≈ 7.68 µM)
MIC (Staphylococcus sp. [15]; Staphylococcus sp., read-out: MIC): 8 µg/mL (≈ 7.68 µM)
MIC (Escherichia coli [16]): 128 µg/mL (≈ 123 µM)
Inhibitory activity [17]: inactive
MIC (Enterobacter cloacae): > 128 µg/mL
MIC (Enterococcus sp.): 8 µg/mL (≈ 7.68 µM)
MIC (Staphylococcus sp. [18]): 16 µg/mL (≈ 15.4 µM)
MIC (Enterococcus faecalis [19]): 8 µg/mL (≈ 7.68 µM)
Inhibitory activity [20]: inactive
Structure (SMILES): COc1ccc(Cn2c(=O)ccn([C@@H]3OC([C@H](O)[C@H](NCCCNC(=O)[C@H](N)CCCCNC(=O)OCc4ccccc4)C(=O)OC(C)(C)C)[C@@H](O[Si](C)(C)C(C)(C)C)[C@H]3O[Si](C)(C)C(C)(C)C)c2=O)cc1 (stereo not given in full)

MIC (Staphylococcus sp. [2]): > 128 µg/mL
MIC (Bacteria): > 128 µg/mL
MIC (Enterococcus sp.): > 128 µg/mL
Structure (SMILES): COc1ccc(Cn2c(=O)ccn([C@@H]3OC([C@H](O)[C@H](NCCCNC(=O)[C@@H](CC(C)C)NC(=O)[C@H](CCCN=C(N)N)NC(=O)N[C@H](C(=O)O)C(C)C)C(=O)OC(C)(C)C)[C@@H](O[Si](C)(C)C(C)(C)C)[C@H]3O[Si](C)(C)C(C)(C)C)c2=O)cc1 (stereo not given in full)

MIC (Staphylococcus sp. [2]): > 128 µg/mL
MIC (Bacteria): > 128 µg/mL
MIC (Enterococcus sp.): > 128 µg/mL
Structure (SMILES): COc1ccc(Cn2c(=O)ccn([C@@H]3OC([C@H](O)[C@H](NCCCNC(=O)[C@H](N)CC(C)C)C(=O)OC(C)(C)C)[C@@H](O)[C@H]3O)c2=O)cc1 (stereo not given in full)

MIC (Staphylococcus sp. [2]): 16 µg/mL (≈ 16.3 µM)
Inhibitory activity [4]: Inhibit
Inhibitory activity [5]: inactive
MIC (Bacteria): 128 µg/mL (≈ 130 µM)
Inhibitory activity [10]: Inhibit
Inhibitory activity [17]: inactive
MIC (Enterococcus sp.): 4 µg/mL (≈ 4.06 µM)
Inhibitory activity [20]: inactive
Structure (SMILES): COc1ccc(Cn2c(=O)ccn([C@@H]3OC([C@H](O)[C@H](NCCCNC(=O)[C@H](N)CC(=O)OCc4ccccc4)C(=O)OC(C)(C)C)[C@@H](O[Si](C)(C)C(C)(C)C)[C@H]3O[Si](C)(C)C(C)(C)C)c2=O)cc1 (stereo not given in full)

MIC (Staphylococcus sp. [2]): > 128 µg/mL
Inhibitory activity [5]: inactive
Inhibitory activity [21]: inactive
MIC (Bacteria): > 128 µg/mL
Inhibitory activity [22]: inactive
Inhibitory activity [17]: inactive
MIC (Enterococcus sp.): > 128 µg/mL
Inhibitory activity [20]: inactive
Structure (SMILES): COc1ccc(Cn2c(=O)ccn([C@@H]3OC([C@H](O)[C@H](NCCCNC(=O)[C@H](N)CCc4ccccc4)C(=O)OC(C)(C)C)[C@@H](O[Si](C)(C)C(C)(C)C)[C@H]3O[Si](C)(C)C(C)(C)C)c2=O)cc1 (stereo not given in full)

MIC (Staphylococcus sp. [2]): > 128 µg/mL
MIC (Bacteria): > 128 µg/mL
MIC (Enterococcus sp.): > 128 µg/mL
Structure (SMILES): COc1ccc(Cn2c(=O)ccn([C@@H]3OC([C@H](O)[C@H](NCCCNC(=O)[C@@H](CC(C)C)NC(=O)[C@H](CCC/N=C(\N)N[N+](=O)[O-])NC(=O)N[C@H](C(=O)OCc4ccccc4)C(C)C)C(=O)OC(C)(C)C)[C@@H](O[Si](C)(C)C(C)(C)C)[C@H]3O[Si](C)(C)C(C)(C)C)c2=O)cc1 (stereo not given in full)

MIC (Staphylococcus sp. [2]): 128 µg/mL (≈ 119 µM)
MIC (Bacteria): > 128 µg/mL
MIC (Enterococcus sp.): 128 µg/mL (≈ 119 µM)
Structure (SMILES): COc1ccc(Cn2c(=O)ccn([C@@H]3OC([C@H](O)[C@H](NCCCNC(=O)[C@@H](CCc4ccccc4)NC(=O)OCc4ccccc4)C(=O)OC(C)(C)C)[C@@H](O[Si](C)(C)C(C)(C)C)[C@H]3O[Si](C)(C)C(C)(C)C)c2=O)cc1 (stereo not given in full)

Structure (SMILES): COc1ccc(Cn2c(=O)ccn([C@@H]3OC([C@H](O)[C@H](NCCCNC(=O)[C@@H](CC(C)C)NC(=O)[C@H](CCC/N=C(\N)N[N+](=O)[O-])NC(=O)N[C@H](C(=O)OCc4ccccc4)C(C)C)C(=O)O)[C@@H](O)[C@H]3O)c2=O)cc1 (stereo not given in full)
MIC (Staphylococcus sp. [2]): > 128 µg/mL
MIC (Bacteria): > 128 µg/mL
MIC (Enterococcus sp.): > 128 µg/mL

MIC (Staphylococcus sp. [2]): > 128 µg/mL
MIC (Bacteria): > 128 µg/mL
MIC (Enterococcus sp.): > 128 µg/mL
Structure (SMILES): COc1ccc(Cn2c(=O)ccn([C@@H]3OC([C@H](O)[C@H](NCCCNC(=O)[C@H](NC(=O)[C@H](CCC/N=C(\N)N[N+](=O)[O-])NC(=O)N[C@H](C(=O)OCc4ccccc4)C(C)C)C(O)C(C)C)C(=O)OC(C)(C)C)[C@@H](O[Si](C)(C)C(C)(C)C)[C@H]3O[Si](C)(C)C(C)(C)C)c2=O)cc1 (stereo not given in full)

MIC (Staphylococcus sp. [2]): > 128 µg/mL
Inhibitory activity [5]: inactive
Inhibitory activity [21]: inactive
MIC (Bacteria): > 128 µg/mL
Inhibitory activity [22]: inactive
Inhibitory activity [17]: inactive
MIC (Enterococcus sp.): > 128 µg/mL
Inhibitory activity [20]: inactive
Structure (SMILES): COc1ccc(Cn2c(=O)ccn([C@@H]3OC([C@H](O)[C@H](NCCCNC(=O)[C@H](N)CCC(=O)OC(C)(C)C)C(=O)OC(C)(C)C)[C@@H](O[Si](C)(C)C(C)(C)C)[C@H]3O[Si](C)(C)C(C)(C)C)c2=O)cc1 (stereo not given in full)
